Test results as given in ChEMBL document CHEMBL1124897, “(1-Pyrenylmethyl)amino alcohols, a new class of antitumor DNA intercalators. Discovery and initial amine side chain structure-activity studies” (1990).

How the values were obtained:
Format in all cases: functional, Mus musculus
P388 [1] = test: In vivo antitumor activity against murine lymphocytic leukemia P388 measured as percent increase in life span
How it was run: (§1)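 Male CD2-F1 mice (20 ± 3 g) implanted ip with 1 × 10^6 viable P388 cells on day 0. Drug given ip as aqueous suspension or solution in 0.9% NaCl or 5% dextrose on days 1, 5 and 9, dosed per body weight in mg/kg. Several dose levels bracketing the LD20 were tested, six mice per dose. Deaths before the control median day of death were counted as drug toxicity.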

P388 [2] = test: In vivo antitumor activity against murine lymphocytic leukemia P388 measured as lethal dose […]; set-up: unit: mg/kg; how it was run: as §1
P388 [3] = test: In vivo antitumor activity against murine lymphocytic leukemia P388 measured as optimal dose
How it was run: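 Male CD2-F1 mice (20 ± 3 g) implanted ip with 1 × 10^6 viable P388 cells on day 0. Compound given ip as aqueous suspension or solution in 0.9% NaCl or 5% dextrose on days 1, 5 and 9, dosed per mg/kg body weight. Several doses bracketing LD20 were tested, six mice per dose. %ILS was calculated from median day of death of treated versus control mice. Values are optimal from at least two experiments.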

## CC(CO)NCc1ccc2ccc3cccc4ccc1c2c34.Cl (stereo not drawn)
P388 [1]
  ILS: 25%
P388 [2]
  LD20: 600
P388 [3]
  Optimal dose: 220 mg/kg
